Experimental data as given in PubChem BioAssay AID504382 (The Scripps Research Institute Molecular Screening Center, 2011).
The campaign covered roughly 2,500 compounds. About 460 (18%) were called active. These entries were drawn from the full list. A number with no mark means an inactive call.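 How the source made its calls: active means mean activation above a cutoff of low control average plus 3 SD from the earlier screen (cut at about 12% in these data); inactive means the rest.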

Experiment: IANBD-channel fluorescence artefacts in buffer – biochemical, artefact control for cardiac RTF calcium sensitizer project, confirmation (AID 504382)
Details: IANBD fluorescence interference counterscreen, EC20 Ca2+, at 7.2 µM, hits give high values, scaled: EC20 calcium 0, EC100 calcium 100
In short: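 Medium: MOPS buffer, 190 mM, with KCl, MgCl2, EGTA, NTA, DTT, pH 7.20; Dosing: one dose of 7.2 µM, 0.7% DMSO; Probe or stimulus: calcium at EC20 level, 0.472 mM final; Incubation: 15 min, 25 °C; Evaluation: compound fluorescence interference relative to control well signal range; Signal: fluorescence, 480/540 nm.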

SMILES | fluorescence artifact activation
CC(=O)c1ccc2noc(-c3ccc(C)cc3)c2c1 | 0.23%
CCN(CC)c1ccc(NC(=S)Nc2ccc(F)cc2)cc1 | 0.1%
CC[n+]1c(/C=C/C=C/N(C(C)=O)c2ccccc2)sc2ccccc21 | 49.8% (active)
N#Cc1c(N)oc(-c2ccccc2)c1-c1ccccc1 | 4.93%
COc1cccc(CNC(=O)CN(C)S(=O)(=O)c2cnc[nH]2)c1 | 41.4% (active)
COc1cccc(/C=C(/C#N)c2nc3ccccc3[nH]2)c1OC(C)C(=O)O (stereo not given) | 0.54%
C=CCn1c(O)c(CN2CCN(Cc3ccccc3)CC2)c(C)c(C#N)c1=O | 0.03%
COc1cc(OC)c(OC)cc1/C=C1\Oc2cc(OCC(=O)N3Cc4ccccc4C[C@H]3C(=O)O)ccc2C1=O | -0.01%
CC(=O)Oc1ccc(N2C(=O)C3C(C2=O)C(C(=O)c2ccc(Cl)cc2)N2CCCC32)cc1 (stereo not given) | 12.2% (active)
CCCCC1OC23CCCCC2C(C#N)(C(=N)O3)C1(C#N)C#N (stereo not given) | -0.04%
C[C@H](CO)NC(=O)[C@@H]1C[C@H]1[C@@H](NP(=O)(c1ccccc1)c1ccccc1)c1ccccc1 | 0.29%
CCN(CC)c1ccc2cc(-c3nc4ccccc4n3C)c(=O)oc2c1 | 0.12%
Cc1nccc(-c2cccc(N/N=C(\C#N)C(=O)c3ccccc3)c2)n1 | -0.02%
Oc1[nH]c2ccccc2c1N=Nc1ccccc1 | 11.6%
C=C(C)c1sc(-c2ccc(Cl)cc2)nc1C | 0.11%
COc1ccc(CCNC(=O)COC(=O)c2cc(=O)[nH]c3ccccc23)cc1 | 15.4% (active)
C/C(=N/NS(=O)(=O)c1ccccc1)c1ccc(NC(=O)C2CC2)cc1 | 6.01%
O=C(O)c1ccccc1C1=Nc2ccc(O)cc2Oc2cc(O)ccc21 | 0.18%
Cc1ccc(NC(=O)CSc2nnc(-c3cccnc3)s2)cc1 | 258% (active)
O=C(COc1ccccc1F)NC1CC1 | 10.7%

SMILES | fluorescence artifact activation
COc1ccc(CNC(=O)c2sc(=S)n(-c3ccccc3)c2N)cc1 | 9.19%
O=C(CCSc1ccccc1)N1CCN(C(=O)c2ccco2)CC1 | 25.9% (active)
CCOc1ccc(C2OC34CCCCC3C(C#N)(C#N)C2(C#N)C(=N)O4)cc1OC (stereo not given) | 0.1%
CCOC(=O)CN1C(=O)N[C@@H](c2cccc(C(F)(F)F)c2)C(C(=O)OC)=C1C | 0.03%
CC(C)(C)c1cc[n+](-c2[nH]c(=O)sc2/C=N/NC([S-])=Nc2ccccc2)cc1 | 1.92%
CCN(CC)c1ccc(C=C2SC(=S)NC2=O)cc1 | 19.1% (active)
Cc1ccccc1-n1c(O)c(/C=C/C=Nc2ccccc2)c(=O)[nH]c1=O | 2.27%
COc1ccc(NC(C)=O)cc1NC(=O)C1CCCN1C(=O)c1cccs1 (stereo not given) | -0.02%
CCOc1ccc2noc3c2c1C(=O)c1ccccc1-3 | 0.02%
Cc1nnc(NC(=O)CS(=O)(=O)Cc2ccccc2)s1 | -0.07%
CCC(C)n1ncn(-c2ccc(N3CCN(c4ccc(OCC5COC(Cn6cncn6)(c6ccc(Cl)cc6Cl)O5)cc4)CC3)cc2)c1=O (stereo not given) | 121% (active)
COc1ccc(Cl)cc1-c1nc(SCC(=O)NC(C)C)n[nH]1 | 0.53%
O=C(O)c1cccc2c1-c1c(cccc1[N+](=O)[O-])C2 | 706% (active)
N#C/C(=C(/O)COC(=O)c1ccccc1O)c1nc2ccccc2s1 | 0.47%
CC(C)n1cnc2c(NCc3ccccc3)cc(N[C@H](C)CO)cc21 | -0.08%
NC(=O)[C@@H]1CCCNc2c(I)cc([N+](=O)[O-])cc2C(=O)N[C@@H](CCC(=O)O)C(=O)N[C@@H](CO)C(=O)N1 | 0%
O=C(c1ccc(Cn2cc([N+](=O)[O-])cn2)o1)N1N=C(C(F)F)CC1(O)C(F)F (stereo not given) | 3.96%
Cc1cc(/C=C2\SC(=S)N(C)C2=O)c(C)n1-c1ccccc1O | 3.34%
COc1ccccc1Nc1ncc(C(=O)N2CCC(C(N)=O)CC2)c2ccccc12 | -0.02%
O=C(CCC1CCCN(C(=O)c2ccncc2)C1)NCc1ccc(F)c(F)c1 (stereo not given) | 0.02%

SMILES | fluorescence artifact activation
O=C(C1=NN(c2ccccc2)C2C(=O)N(c3ccc(Cl)cc3)C(=O)C12)c1ccccc1 (stereo not given) | -0.02%
O=C(CC1C(=O)N(c2ccc(Cl)cc2)C(=S)N1CCc1ccncc1)Nc1ccc(F)cc1 (stereo not given) | -0.02%
O=c1c2ccccc2nc(SCc2nc(-c3ccccc3)no2)n1-c1ccc(F)cc1 | 0.14%
N#Cc1c(NC(=O)/C=C/C(=O)O)sc2c1CCN(Cc1ccccc1)C2 | 0.08%
O=C1NCCCCC1NS(=O)(=O)c1cccc(C(F)(F)F)c1 (stereo not given) | 0.33%
COC(=O)C/C(O)=C(/N=Nc1cccc(C(F)(F)F)c1)C(=O)OC | 0.94%
C[C@@H]1CC=C[C@H]2[C@H]1C(=O)N(Cc1ccccc1)[C@H]2c1ccc(-c2cc3ccccc3s2)cc1F | 0.21%
CC(=O)c1cccc(-n2c(CCC(=O)O)ccc2-c2ccccc2)c1 | 0.06%
CCCCOc1[nH]c2nc(-c3ccco3)n(Cc3ccco3)c(=N)c2c1C#N | 0.23%
C=CCOc1ccc(CNc2ccc3[nH]c(=O)[nH]c3c2)cc1OCC | 5.69%
Cc1ccsc1C1NC(=O)c2c(sc3c2CCN(C)C3)N1 (stereo not given) | 28.8% (active)
CCCN1C(=O)c2ccccc2NC1c1ccc(O)c(OCC)c1 (stereo not given) | 2.14%
COc1ccc(CCNc2cc(C)[nH]c(=O)c2)cc1OC | 0.6%
Cc1ccc(-c2ccc(OC(=O)c3ccc(=O)[nH]c3)c(C)c2)cc1 | 4.65%
Cc1[nH]c2ccccc2c1/C=C/c1cc[n+](C)cc1 | 3%
CN1CC=C2C(C#N)=C(N)C(C#N)(C#N)C(Cc3ccccc3)C2C1 (stereo not given) | 0.22%
Cc1ccc(CN2CCN(Cc3ccc(-n4cccn4)cc3C)CC2CCO)cc1 (stereo not given) | 37.2% (active)
NS(=O)(=O)c1ccc(NC(=O)COc2ccc(C(=O)c3ccc(F)cc3)cc2)cc1 | 545% (active)
Cc1ccccc1N=Cc1cc2c(cc1O)OC(N)=C(C#N)C2c1ccccc1 (stereo not given) | 0.04%
Cc1cc(-n2c(=O)c(C#N)cc3c(=O)n4ccccc4nc32)no1 | 0.34%
